Screening data as filed in PubChem BioAssay.
Rin1-Abl PPI inh – inhibitors of human Rin1-Abl protein interaction. P00519+Q13671. TR-FRET Rin1/Abl binding, biochemical. inhibition, % at 7.35 µM. 0.4% of 360,000 active; in the data active = inhibition above about 5%, passing the limit was not always enough
Target sequence (P00519 whole entry, looked up): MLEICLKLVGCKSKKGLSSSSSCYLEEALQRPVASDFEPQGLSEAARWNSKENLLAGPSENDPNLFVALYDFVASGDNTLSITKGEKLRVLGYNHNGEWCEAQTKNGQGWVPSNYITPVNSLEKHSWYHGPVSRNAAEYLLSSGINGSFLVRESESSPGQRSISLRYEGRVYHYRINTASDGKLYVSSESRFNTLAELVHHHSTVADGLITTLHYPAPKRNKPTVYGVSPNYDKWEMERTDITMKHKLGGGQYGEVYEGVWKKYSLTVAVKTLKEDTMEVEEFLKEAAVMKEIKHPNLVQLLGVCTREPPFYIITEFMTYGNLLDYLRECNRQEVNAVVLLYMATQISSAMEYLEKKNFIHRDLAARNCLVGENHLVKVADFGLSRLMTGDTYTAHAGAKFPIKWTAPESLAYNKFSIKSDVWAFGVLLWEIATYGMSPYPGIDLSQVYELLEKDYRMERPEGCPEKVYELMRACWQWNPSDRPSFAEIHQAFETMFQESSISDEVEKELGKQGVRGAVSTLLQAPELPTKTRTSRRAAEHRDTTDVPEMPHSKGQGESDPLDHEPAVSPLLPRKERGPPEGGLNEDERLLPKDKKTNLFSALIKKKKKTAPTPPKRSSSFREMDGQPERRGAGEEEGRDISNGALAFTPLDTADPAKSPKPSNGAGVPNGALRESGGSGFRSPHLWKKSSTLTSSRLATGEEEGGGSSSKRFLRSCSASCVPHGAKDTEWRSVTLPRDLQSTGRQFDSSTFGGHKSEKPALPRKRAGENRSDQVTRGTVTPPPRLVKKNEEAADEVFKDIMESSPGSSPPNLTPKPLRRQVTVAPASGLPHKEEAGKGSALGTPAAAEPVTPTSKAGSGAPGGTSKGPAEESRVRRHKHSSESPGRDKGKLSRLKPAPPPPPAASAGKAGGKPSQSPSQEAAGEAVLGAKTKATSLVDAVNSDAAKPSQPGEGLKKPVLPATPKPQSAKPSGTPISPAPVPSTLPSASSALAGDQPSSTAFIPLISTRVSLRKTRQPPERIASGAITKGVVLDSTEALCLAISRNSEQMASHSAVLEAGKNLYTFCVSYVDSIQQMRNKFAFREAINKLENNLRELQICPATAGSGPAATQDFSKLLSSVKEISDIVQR
Target sequence (Q13671 whole entry, looked up): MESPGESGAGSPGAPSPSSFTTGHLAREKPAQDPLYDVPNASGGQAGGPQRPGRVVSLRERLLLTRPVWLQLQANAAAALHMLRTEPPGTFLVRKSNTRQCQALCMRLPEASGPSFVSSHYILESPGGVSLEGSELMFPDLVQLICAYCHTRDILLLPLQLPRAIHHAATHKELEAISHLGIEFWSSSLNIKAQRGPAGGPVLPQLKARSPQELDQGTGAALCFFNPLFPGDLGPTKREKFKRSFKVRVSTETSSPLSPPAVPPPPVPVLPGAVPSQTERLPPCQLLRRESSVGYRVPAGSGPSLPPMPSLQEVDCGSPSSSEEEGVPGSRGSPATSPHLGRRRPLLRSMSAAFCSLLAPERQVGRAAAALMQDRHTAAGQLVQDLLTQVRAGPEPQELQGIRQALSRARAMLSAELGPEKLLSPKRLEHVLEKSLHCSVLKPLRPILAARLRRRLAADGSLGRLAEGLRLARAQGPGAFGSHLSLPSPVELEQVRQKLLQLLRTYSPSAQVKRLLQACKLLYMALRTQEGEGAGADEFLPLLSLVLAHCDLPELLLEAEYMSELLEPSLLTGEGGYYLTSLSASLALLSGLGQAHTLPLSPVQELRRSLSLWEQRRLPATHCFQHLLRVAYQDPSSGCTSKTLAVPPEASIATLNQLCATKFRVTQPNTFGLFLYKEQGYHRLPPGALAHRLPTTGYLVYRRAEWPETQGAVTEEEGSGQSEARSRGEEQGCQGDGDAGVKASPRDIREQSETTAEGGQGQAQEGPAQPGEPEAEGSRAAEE
TPT1 inhibitor – C. albicans TPT1 enzyme inhibition. 0.81% of 300,000 active. recombinant caTPT1, FP RNA substrate dephosphorylation. inhibition, % at 5 µM;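 active = inhibition above the mean of all tested compounds plus 3 SD, set per screening campaign, cut at about 24% in these data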;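 note: plate controls were DMSO alone for no effect and ferristatin control at 100 nM for full effect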
CSN inh – CSN deneddylation inhibition; Q92905; Purified CSN, SCF-Nedd8-OG deneddylation, fluorescence polarization; inhibition, % at 12.5 µM; 0.38% of 360,000 active;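 active = pattern-corrected inhibition above about 35%, with an unprinted fluorescence ratio check between 0.5 and 1.5, limit read from the data, passing the limit was not always enough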;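 note: 0% = enzyme with substrate and 100% = substrate without enzyme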
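Assay system: HEK293T-derived human Csn5 enzyme; quantity: 0.24 nM enzyme; medium: Tris/NaCl/DTT buffer, pH 7.5; also added: substrate SCFSkp2-Nedd8OG, 10 nM; doses: 12.5 µM compound; schedule: 90 min reaction at room temperature; signal: FP; read-out: % inhibition of substrate cleavage by Csn5; benchmarks: substrate-only high control, full reaction low control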
Rpn11 inh – Rpn11 (human) deubiquitinase inhibition. human 26S proteasome, Ub4-pepOG fluorescence polarization; 20S core pre-blocked with epoxomicin. O00487. 0.59% of 360,000 active. inhibition, % at 20 µM;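 active = inhibition at 20 µM, scaled to each plate's controls, above about 33%, limit read from the data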
Neddyl block – blocks human cullin neddylation | TR-FRET cullin neddylation, biochemical | inhibition, % at 25 µM | 0.58% of 360,000 active; in the data active = inhibition above about 36%
HNF4A DNA FP – change in binding of human HNF4 alpha to DNA; P41235; HNF4a-FITC DNA binding, fluorescence polarization, 1 h; activity change, % at 10 µM; 0.3% of 360,000 active; AID 1224865; in the data active = activity change above about 30%, passing the limit was not always enough
Rin1-Abl confirm – confirmation of inhibitors of human Rin1-Abl interaction. shares compounds with Rin1-Abl PPI inh. TR-FRET Rin1-Abl binding, purified proteins. inhibition, % at 7.35 µM. 49% of 1,300 active. AID 602124
GFP quencher – GFP fluorescence interference artifact; shares compounds with Rin1-Abl PPI inh; AID 602125; 8.5% of 1,300 active; inhibition, % at 6.75 µM; inhibitors/quenchers counterscreen;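 note: ABL1-eGFP fusion protein alone without its partner RIN1-SBP; 0% = protein with vehicle and 100% = wells lacking protein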
GFP quench dose – quenches GFP in dose response, Rin1-Abl counter-screen | shares compounds with Rin1-Abl PPI inh | GFP fluorescence interference/quenching counterscreen | IC50, µM | 230 tested, under 10 active | AID 602182; call rule not given here;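 note: ABL1-eGFP fusion protein alone without its RIN1 binding partner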
Active calls of the source: *; . = not tested or not shown. The list is not random: actives were taken first. Their share in the collection is about 2.4%. Cut-off read from the data, not from the text of the source, unless noted: active = inhibition above about 6.5%; inactive = the rest.

SMILES	Rin1-Abl PPI inh	TPT1 inhibitor	CSN inh	Rpn11 inh	Neddyl block	HNF4A DNA FP	Rin1-Abl confirm	GFP quencher	others
O=C1CSc2ccc(S(=O)(=O)N3CCN(c4ccccc4)CC3)cc2N1	1	2	3	-6	-12	6	.	.
Cc1ccc(-n2c(SCC(=O)N3Cc4ccccc4CC3C(=O)O)nnc2-c2cccnc2)c(C)c1 (stereo not drawn)	7.0*	-3	-2	2	1	-3	18*	2	GFP quench dose=>68
Cc1cccc(-c2cnc3cccnn23)c1	2	.	1	1	.	0	.	.
COc1ccc(SCCCn2c(=O)c3c(ncn3C)n(C)c2=O)cc1	7.7*	-1	1	-2	6	-1	0	1
O=C(Nc1ccn(CCCN2CCN(c3ncccn3)CC2)c(=O)n1)OCc1ccccc1	8.5*	.	5	-10	-2	-2	11*	-1
CCn1c(CNC(=O)c2ccco2)nnc1SCC(=O)Nc1ccccc1Cl	-1	-2	-3	2	-3	-1	.	.
COc1ccccc1NS(=O)(=O)c1cc(NC(=O)Nc2ccc(Cl)cc2Cl)ccc1N1CCCCC1	-1	-2	1	3	5	-2	.	.
CC(C)OCCCn1c(NN)nc2ccccc2c1=O	0	-1	-2	6	7	2	.	.
CCOc1ccc(Oc2ccc(C(F)(F)F)cc2NC(=O)C2=COCCO2)cc1	0	.	3	10	6	-1	.	.
Cn1c(=O)oc2cc(S(=O)(=O)N3CCCC(C(=O)Nc4nccs4)C3)ccc21 (stereo not drawn)	11*	-4	-2	-1	0	-3	1	-1
Oc1ccc(/C=N/N=C/c2ccc(O)c(O)c2)cc1O	23*	-2	22	1	-37	-9	57*	16*
Cc1ccc(CS/C(Nc2ccccc2C)=C(\C#N)C(=O)NCc2ccco2)c(C)c1	26*	-3	0	3	-1	-1	1	2
CCn1cc(C(=O)NCCCOC(C)C)c(=O)c2cc(S(=O)(=O)N3CCC(C)CC3)ccc21	13*	-3	-5	2	2	2	1	-5
CC(Oc1ccc(Cl)cc1Cl)C(=O)OCC(=O)c1c(N)n(C)c(=O)n(C)c1=O (stereo not drawn)	2	.	3	-1	-18	-3	.	.
Cc1noc(C)c1-c1ccc(C(=O)NCc2ccc(Cl)cc2)c2occc12	0	.	2	-15	11	3	.	.
Cc1cc(C)n(-c2cc(Cl)cc(Cl)c2)c(=O)c1C#N	8.3*	4	1	4	-1	2	-3	0
Cc1c(S(=O)(=O)N2CCN(C(=O)c3ccco3)CC2)c(=O)n(C)c(=O)n1C	8.2*	-3	1	0	-5	-2	-1	0
C=CCn1ccc2c([N+](=O)[O-])cccc2c1=O	1	1	4	10	-36	-3	.	.
Cn1cccc1C(=O)NC(=O)COC(=O)c1cc([N+](=O)[O-])ccc1Cl	-1	1	-3	0	-13	4	.	.
COC(=O)c1ccccc1NC(=O)CN1CCC(C)CC1	0	-7	0	1	5	2	.	.
Cc1ncc(C[n+]2csc(C)c2C)c(N)n1	9.7*	-5	-2	-11	5	1	-1	-3
CN(/N=C/c1ccc(O)cc1O)c1ncc(C(F)(F)F)cc1Cl	8.6*	1	5	0	11	0	0	0
